Results taken from publication PMC9670593 (Journal of Molecular Liquids, 2022).
In brackets after ≈: the same amount, converted by molar mass. Several values for one entry are separate records, joined by “and”; a condition that tells them apart may be missing. Equal entries are not always repeated. Where two headings read alike, the source gives them in different places.

Tests used:
[1] = system: Escherichia coli (ATCC: 25922); test: Antibacterial agar disc diffusion; format: cell-based; settings: for Inhibition zones (mm): 5-mm discs, 100 μg/mL; for Activity index (%): relative to ampicillin; for zone of inhibition at 100 µg/mL: Escherichia coli, read-out: Inhibition zones (mm)
Summary of the method: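 E. coli ATCC 25922 grown on Mueller–Hinton agar, 18–24 h at 35 °C. Inoculum adjusted to McFarland 0.5 (1.5x 10^8 CFU/mL) and swabbed as a lawn on Mueller–Hinton plates. Test compounds were stocked at 20 mg in 1 mL DMSO, and 5-mm paper discs were loaded with 100 μg/mL. Inhibition zone diameter was measured against ampicillin as standard, with DMSO as negative control. Assayed twice.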

[2] = molecular target: Human serum albumin (HSA) (Homo sapiens, UniProt P02768); test: HSA binding, fluorescence quenching titration; settings: slope of Fo/F vs [metal complex]
Human serum albumin (HSA), sequence (P02768 25-609): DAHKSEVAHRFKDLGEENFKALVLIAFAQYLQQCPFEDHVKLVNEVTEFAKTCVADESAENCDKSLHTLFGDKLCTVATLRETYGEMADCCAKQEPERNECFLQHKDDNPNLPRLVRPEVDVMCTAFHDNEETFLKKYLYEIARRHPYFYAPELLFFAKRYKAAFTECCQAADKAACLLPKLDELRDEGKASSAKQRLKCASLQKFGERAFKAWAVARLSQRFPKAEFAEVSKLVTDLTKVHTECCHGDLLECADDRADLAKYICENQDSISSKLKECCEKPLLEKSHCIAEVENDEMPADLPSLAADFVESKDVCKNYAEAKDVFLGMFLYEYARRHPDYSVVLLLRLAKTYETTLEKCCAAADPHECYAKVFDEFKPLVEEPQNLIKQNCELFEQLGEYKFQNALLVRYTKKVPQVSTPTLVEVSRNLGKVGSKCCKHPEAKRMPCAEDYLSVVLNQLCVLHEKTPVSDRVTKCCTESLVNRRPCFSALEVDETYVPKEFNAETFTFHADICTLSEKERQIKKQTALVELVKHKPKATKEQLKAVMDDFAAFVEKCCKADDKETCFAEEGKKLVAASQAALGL
Summary of the method: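 HSA concentration fixed spectrophotometrically at 278 nm using ε 35,219 M−1cm−1 (1 cm quartz). Increasing amounts of metal complex were titrated into constant HSA. Tryptophan fluorescence was excited at 280 nm and emission recorded over 300–400 nm. KSV was taken as the slope of the Stern–Volmer plot Fo/F versus [complex].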

[3] = system: HEK293: human embryonic kidney cells; test: Cytotoxicity MTT assay, HEK293 normal cells; format: cell-based; settings: for IC50 HEK293: MTT, normal cell line, means ± SD, n = 3
Summary of the method: (§1)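 Cells were kept in DMEM with 0.2 % sodium bicarbonate and 10 % FBS at 37 °C, 5 % CO2, humidified. Only batches above 98 % trypan-blue viability were used. 10,000 cells/well adhered 24 h before treatment. MTT (5 mg/ml PBS stock, 10 μl per 100 μl) was added for 4 h, formazan dissolved in DMSO and read at 550 nm. Background-corrected survival = ODt/ODc ×100 versus untreated controls; IC50 taken from dose–response curves; cisplatin reference.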

[4] = Formation stability constant of the complexes; format: physicochemical; settings: metal:ligand 1:2
[5] = system: HELA: cancerous cervical tumor cells; test: Cytotoxicity MTT assay, HELA; format: cell-based, human; settings: for IC50 HELA: means ± SD, n = 3; for IC50: read-out: IC50 HELA; for cytotoxic activity class, HELA: class by IC50 (µg/mL)
Summary of the method: as §1

[6] = system: Escherichia coli (ATCC: 25922); test: Antibacterial minimal inhibitory concentration; format: cell-based; settings: 24 h; for Minimum Inhibition concentration (MIC): E. coli
Summary of the method: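 Test compounds were stocked at 20 mg/mL in DMSO. Ampicillin was run as standard drug and DMSO as negative control. MIC reported in μM.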

[7] = system: MCF-7: a human breast cancer cell line; test: Cytotoxicity MTT assay, MCF-7; format: cell-based; settings: for IC50 MCF-7: means ± SD, n = 3; for IC50: read-out: IC50 MCF-7
Summary of the method: as §1

[8] = system: Escherichia coli; settings: cited from earlier work

Compound | Inhibition zones (mm) [1] | Activity index (%) [1] | fluorescence constant (Kvs; Stern-Volmer quenching constant KSV) with HSA [2] | IC50 HEK293 [3] | formation stability constant for the complexes [4] | IC50 HELA ([5]; MTT) | IC50 ([5]; MTT) | Minimum Inhibition concentration (MIC) [6] | IC50 MCF-7 ([7]; MTT) | IC50 ([7]; MTT) | concentration showing complete inhibition of Escherichia coli [8] | reported growth-inhibiting concentration toward Escherichia coli ([8]; practical value for more than 24 h) | zone of inhibition at 100 µg/mL [1] | IC50 ([3]; Homo sapiens, HEK293, read-out: IC50 HEK293) | IC50 ([5]; Homo sapiens, HeLa) | MIC ([6]; Escherichia coli, read-out: Minimum Inhibition concentration (MIC)) | IC50 ([7]; Homo sapiens, MCF7a) | cytotoxic activity class, HELA [5] | cytotoxic activity class, MCF-7 ([7]; class by IC50 (µg/mL))
[Ag(NTZ)2]NO3 [NTZ-Ag(I)] | 28 mm | 85% | 3e+06 M⁻¹ | 660 ± 3 µg/mL | 4.22 × 10^5 | 45 ± 2 µg/mL | 58.7 µM | 5.5 µM | 39 ± 4 µg/mL | 50.8 µM |  |  |  |  |  |  |  |  | 
O=[N+]([O-])[O-].[Ag+] [AgNO3] |  |  |  |  |  |  |  |  |  |  | > 8.5 µM | 6.5 µM |  |  |  |  |  |  | 
CC1(C)S[C@@H]2[C@H](NC(=O)[C@H](N)c3ccccc3)C(=O)N2[C@H]1C(=O)O [Ampicillin, reference compound] |  | 100% |  |  |  |  |  |  |  |  |  |  | 33 mm |  |  |  |  |  | 
CC(=O)Oc1ccccc1C(=O)Nc1ncc([N+](=O)[O-])s1 [Free NTZ, 2-(acetyloxy)-N-(5-nitro-2-thiazolyl) benzamide, reference compound] |  | 24% |  |  |  |  |  |  |  |  |  |  | 8 mm | 1050 ± 10 µg/mL (≈ 3.42 mM) | 78 µg/mL and 254 µM | 105 µM (≈ 32.3 µg/mL) | 62 µg/mL and 202 µM |  | 
[Au(NTZ)2]Cl3 [NTZ-Au(III)] | 12 mm | 37% | 7e+06 M⁻¹ | 675 ± 5 µg/mL | 17.92 × 10^5 | 8.9 ± 4 µg/mL | 9.7 µM | 27.5 µM | 25 ± 5 µg/mL | 27.3 µM |  |  |  |  |  |  |  | very strong (1–10 (very strong)) | Moderate
[Ru(NTZ)2Cl2]Cl [NTZ-Ru(III)] | 20 mm | 61% | 4e+06 M⁻¹ | 265 ± 5 µg/mL | 34.37 × 10^5 | 6.5 ± 3 µg/mL | 7.9 µM | 7.5 µM | 10.5 ± 2 µg/mL | 12.8 µM |  |  |  |  |  |  |  | very strong (1–10 (very strong)) | 
